Bioassay records: PubChem BioAssay, The Scripps Research Institute Molecular Screening Center
Compounds with a hit are over-represented: about 2.9% of the library has one in this group of screens.
M1 ag parental: M1 agonist counterscreen hit in parental CHO-K1 cells. 360,000 compounds, 0.48% hits. Fluo-8 calcium fluorescence; scaled to maximal ATP response, vehicle zero. activation, % at 3 µM; in the data active means activation above about 15%;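 further: untransfected CHO-K1 host cells lacking M1 receptor as counterscreen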
OX1R antag-1: human HCRTR1 antagonism | 330,000 compounds, 0.43% hits | CHO/OX1R cells, Fluo-8 calcium fluorescence, orexin A | AID 434989 | inhibition, % at 5 µM;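 active means inhibition above its plate's threshold, mean inhibition of all tested compounds on the plate plus 3 SD, cut at about 37% in these data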
Target sequence (O43613 whole entry, looked up): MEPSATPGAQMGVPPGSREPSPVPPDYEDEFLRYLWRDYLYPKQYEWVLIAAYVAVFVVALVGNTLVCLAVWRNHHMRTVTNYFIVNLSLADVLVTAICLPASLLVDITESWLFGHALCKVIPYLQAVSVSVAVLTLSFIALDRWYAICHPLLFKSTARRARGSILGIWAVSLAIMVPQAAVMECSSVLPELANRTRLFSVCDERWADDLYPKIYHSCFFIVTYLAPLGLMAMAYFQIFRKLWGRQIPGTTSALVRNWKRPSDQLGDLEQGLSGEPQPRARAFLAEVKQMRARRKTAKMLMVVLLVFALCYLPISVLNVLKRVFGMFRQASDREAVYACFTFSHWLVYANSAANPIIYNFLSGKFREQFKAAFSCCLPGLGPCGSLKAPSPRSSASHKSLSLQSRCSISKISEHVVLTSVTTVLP
OX1R antag-2: blocks the human orexin 1 receptor | O43613 | OX1R-expressing cells, FRET antagonist read-out | inhibition, % at 6.6 µM | 330,000 compounds, 1.8% hits | AID 485270; in the data active means inhibition mostly above about 38%, no sharp cut-off; inactive means mostly below about 40%
CHO parental Ca: counter-screen: ATP calcium response change in parental CHO cells; parental CHO-K1, ATP-induced calcium, Fluo-8 fluorescence; inhibition, % at 5.6 µM; 330,000 compounds, 0.63% hits;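 active means inhibition above that plate's mean sample inhibition plus 3 SD, cut at about 26% in these data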
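Measured by: calcium-sensitive Fluo-8 fluorescence / Test system: CHO parental line / Controls: ATP-challenged DMSO wells low, unchallenged DMSO wells high / Measure: % inhibition / Compound: single nominal dose of 5.6 µM per compound / Replicates: single well per compound, no replicates / Reagent: ATP as calcium-mobilizing challenge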
CHO-K1 Ca PAM: M1 PAM counterscreen hit in parental CHO-K1 cells. ATP EC20, Fluo-8 calcium fluorescence; 0% at ATP EC20, 100% at ATP max. activation, % at 3 µM. 360,000 compounds, 0.02% hits. AID 602247;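 active means activation above the run cutoff, the mean activation of all test compounds plus 3 SD, cut at about 40% in these data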;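 further: peak over basal fluorescence ratio in a 140 s read after ATP addition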
CHO-K1 Ca antag: counter-screen for M1 antagonists: effect in parental CHO-K1 cells; ATP-induced calcium, Fluo-8 fluorescence; inhibition, % at 3 µM; 360,000 compounds, 0.6% hits;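 active means inhibition above a per-plate cutoff, the plate's mean sample inhibition plus 3 SD, cut at about 24% in these data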
Numbers stand for hits; i = inactive; nt = no result shown.

SMILES	M1 ag parental	OX1R antag-1	OX1R antag-2	CHO parental Ca	CHO-K1 Ca PAM	CHO-K1 Ca antag
Nc1c(C(=O)Nc2nccs2)sc2nc(-c3cccs3)cc(C(F)(F)F)c12	27	47	i	42	i	38
OCCNc1nc(-c2ccccc2)nc2c1oc1ccccc12	i	i	40	i	i	i
COc1cc(C2Nc3ccc4ncccc4c3C3=C2C(=O)CCC3)cc(OC)c1O (centres undefined)	i	i	68	i	i	i
CC(=O)Nc1ccc(Nc2c3c4c(cccc4n(C)c2=O)C(=O)c2ccccc2-3)cc1	i	i	i	i	i	i
Cn1c(=O)c2c(nc(NNC(=O)C(F)(F)F)n2C)n(C)c1=O	i	i	i	i	i	i
Cc1ccsc1C(=O)N(Cc1nnc(-c2ccccc2Cl)o1)C1CC1	i	i	i	i	i	i
CC(=O)N1C[C@@H](CO)[C@@H](N(C)C(=O)C2CCCCC2)C[C@H]1c1ccccc1	i	nt	nt	nt	i	i
O=C1CCCN1c1ccc([N+](=O)[O-])cc1	i	nt	nt	nt	i	29
Cn1nccc1C(=O)N1CCN(c2ccccc2F)CC1	i	i	i	i	i	i
O=C(COC(=O)c1ccc2c(c1Cl)C(=O)c1ccccc1C2=O)NC1CC1	i	i	61	i	i	i
CCOC(=O)C1=CCN(S(=O)(=O)c2ccc(F)cc2)C1c1cccc(C)c1 (centres undefined)	i	nt	nt	nt	i	i
CCCn1c(=N)c(C(=O)NC2CCCC2)cc2c(=O)n3cccc(C)c3nc21	i	i	81	i	i	i
CC(Nc1nc(-c2cccnc2)nc2ccccc12)c1ccccc1 (centres undefined)	17.0	nt	nt	nt	i	i
CC(C)(C)OC(=O)NCCCCCNC(=O)c1nc[nH]c1C(=O)NCc1ccc(CNC(=O)OC(C)(C)C)cc1	15	58	i	40	i	i
O=[N+]([O-])c1ccc(NC(=S)NCCc2ccc(Cl)cc2)cc1	i	64	71	69	i	i
COc1ccccc1NC(=O)c1ccccc1N(Cc1ccccc1)S(C)(=O)=O	i	nt	nt	nt	i	i
O=C(NC(Cc1c[nH]c2ccccc12)C(=O)N1CCOCC1)c1cccs1 (centres undefined)	i	i	i	i	i	i
COc1ccc(NC(=O)C2Cc3c(-c4cccc(C(C)=O)c4)ccnc3O2)cc1OC (centres undefined)	i	nt	nt	nt	i	24
OC[C@@H](O)C(O)[C@@H](O)CO (some centres undefined)	i	nt	nt	nt	i	i
CCOC(=O)c1sc(NC(=O)C2CCC2)cc1C	i	i	i	i	i	26
c1ccc(-c2c(-c3ccccc3)n(Cc3ccco3)c3ncnc(NCCCn4ccnc4)c23)cc1	i	i	53	i	i	i
Fc1cccc(NC(=S)NC2CCCCCCC2)c1	i	nt	nt	nt	i	i
Cc1cn([C@H]2C[C@H](O)[C@@H](/C=C/C(=O)NCCC(C)C)O2)c(=O)[nH]c1=O	i	nt	nt	nt	i	i
CC(=O)Nc1nc2cccc([N+](=O)[O-])c2s1	i	i	73.9	i	i	i
O=S(=O)(c1ccccc1)N1CCC(O)(CSc2ccc(F)cc2)CC1	17.8	i	i	i	i	i
SMILES	M1 ag parental	OX1R antag-1	OX1R antag-2	CHO parental Ca	CHO-K1 Ca PAM	CHO-K1 Ca antag
CC(Oc1ccccc1)C(=O)Nc1nnc(S(=O)(=O)Nc2ccccc2)s1 (centres undefined)	i	i	i	i	i	i
NC(=O)Nc1ccc(C(=O)OCC(=O)c2c[nH]c3ccccc23)cc1	i	i	i	i	i	i
N#CC1=C(N)Oc2cc(N)ccc2C1c1cccc(F)c1 (centres undefined)	i	i	i	i	i	i
CC(C)(C)C(=O)c1sc2nc(-c3cccs3)cc(C(F)(F)F)c2c1N	i	i	i	i	i	i
Cc1ccc2nc(SCC(=O)Nc3cccc([N+](=O)[O-])c3)[nH]c2c1	16	53	i	i	i	i
CC1CCN(C(=O)CSc2nnc3ccc(-c4cccnc4)nn23)CC1	i	i	35	i	i	i
O=S(=O)(c1ccc2nc(Nc3ccccc3)ccc2c1)N1CCCCC1	i	i	i	i	i	i
CCNc1ccc(C(=O)Nc2ccc3nc(C)sc3c2)cc1[N+](=O)[O-]	i	i	60	i	i	i
Cc1ccc(C(NC(=O)C2CCN(CCOc3ccccc3)CC2)c2ccccn2)cc1 (centres undefined)	i	nt	nt	nt	i	i
CNC(=O)C1(C)CCN1C(=O)Cc1ccc(C(C)C)cc1 (centres undefined)	i	nt	nt	nt	i	i
O=C(COc1ccccc1F)OCC(=O)c1ccc([N+](=O)[O-])cc1	i	i	31	i	i	i
O=C(COc1ccc(Br)cc1)Nc1ccncc1	i	i	i	i	i	i
C#CCOCCOCCOCCNc1nc(N2CCN(C(=O)CCCCCCCCCCNC(=O)Cn3cc(CCCCCN)nn3)CC2)nc(N2CCN(C(=O)CCCCCCCCCCNC(=O)Cn3cc(C[C@@H](C)O)nn3)CC2)n1	i	i	i	41	i	i
Fc1ccccc1OCCCCN1CCCCC1	i	i	i	i	i	i
Cc1ccc(S(=O)(=O)N2[C@@H](c3ccccc3F)C(C(=O)O)=CC[C@H]2c2ccc(Cl)c(Cl)c2)cc1	i	i	67	i	i	i
Cc1onc(-c2ccccc2)c1C(=O)NC(=S)NNC(=O)c1ccncc1	i	i	i	i	i	i
Cc1nnc(NC(=O)c2sc3nc(-c4cccs4)cc(C(F)(F)F)c3c2N)s1	20	85	i	42	i	i
COc1ccc(NC(=O)C2CCCCN2S(=O)(=O)c2ccc(F)cc2)c(OC)c1 (centres undefined)	i	i	i	i	i	27
CC1(C)N([O-])c2cc([N+](=O)[O-])ccc2[N+]1=O	nt	i	53	i	nt	nt
COc1cccc(CN(C)C(=O)c2cc(COc3c(F)cccc3F)on2)c1	i	i	i	i	i	i
Cc1cccc(-c2nn(-c3ccccc3)cc2C(=O)N2CCN(C3CCS(=O)(=O)C3)CC2)c1 (centres undefined)	i	i	i	i	i	i
COc1ccc(CCC(=O)OCC(=O)c2c(N)n(CC(C)C)c(=O)n(C)c2=O)cc1	16	i	i	44	i	32
Cc1ccc(S(=O)(=O)NCc2ccncc2)c(C)c1C	i	i	i	41	i	i
N#Cc1c2ccc([N+](=O)[O-])cc2[n+]([O-])n1-c1ccccc1	i	i	44.9	i	i	i
CS(=O)(=O)N1CCN(c2ccccc2NC(=O)Nc2cccc(Cl)c2)CC1	i	i	i	i	i	i
CCCc1cc(C(=O)Nc2ccc(C(C)=O)cc2)no1	i	i	i	28.3	i	i
Cc1ccc2nc(NC(=O)COC(=O)CSc3nc(C)cc(C)n3)sc2c1	i	i	i	i	i	i
CN(c1ccccc1)S(=O)(=O)c1cccc(NC(=O)CN2CCCc3ccccc32)c1	15	i	i	33	i	i
Cc1cccc(C(=O)Nc2cccc3cccnc23)c1	i	nt	nt	nt	i	i
Cc1ccc(C2Cc3cc(O)c(O)cc3CN2)cc1 (centres undefined)	i	i	i	i	i	i
